Reference: ChEMBL document CHEMBL4823277, “Novel chalcone-conjugated, multi-flexible end-group coumarin thiazole hybrids as potential antibacterial repressors against methicillin-resistant Staphylococcus aureus” (Eur J Med Chem, 2021)
Values after ≈ are worked out from the molar mass of the structure shown.

What was measured:
Format in all cases: functional
[1] = test system: Staphylococcus aureus; assay: Antibacterial activity against methicillin-resistant Staphylococcus aureus N315 by microbroth dilution method
Method in brief: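 Minimum inhibitory concentration against MRSA N315 determined by micro broth dilution in microdilution plates.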

[2] = test system: Enterococcus faecalis; assay: Antibacterial activity against Enterococcus faecalis by microbroth dilution method
[3] = test system: Staphylococcus aureus; assay: Antibacterial activity against Staphylococcus aureus by microbroth dilution method
[4] = test system: Staphylococcus aureus; assay: Antibacterial activity against Staphylococcus aureus ATCC 25923 by microbroth dilution method
[5] = test system: Staphylococcus aureus; assay: Antibacterial activity against Staphylococcus aureus ATCC 29213 by microbroth dilution method
[6] = test system: Klebsiella pneumoniae; assay: Antibacterial activity against Klebsiella pneumonia by microbroth dilution method
[7] = test system: Escherichia coli; assay: Antibacterial activity against Escherichia coli by microbroth dilution method
[8] = test system: Pseudomonas aeruginosa; assay: Antibacterial activity against Pseudomonas aeruginosa by microbroth dilution method
[9] = test system: Acinetobacter baumannii; assay: Antibacterial activity against Acinetobacter baumannii by microbroth dilution method
[10] = test system: Pseudomonas aeruginosa; assay: Antibacterial activity against Pseudomonas aeruginosa ATCC 27853 by microbroth dilution method
[11] = test system: Escherichia coli; assay: Antibacterial activity against Escherichia coli ATCC 25922 by microbroth dilution method
[12] = test system: Staphylococcus aureus; assay: (§1) Potentiation of (Z)-4-((bis(2-hydroxyethyl)amino)methyl)-7-((1-(4-methoxyphenyl)-3-oxo-3-(thiazol-2-yl)prop-1-en-2-yl)oxy)-2H-chromen-2-one-induced antibacterial activity against methicillin resistant Staphylococcus aureus N315 assessed as (Z)-4-((bis(2-hydroxyethyl)amino)methyl)-7-((1-(4-methoxyphenyl)-3-oxo-3-(thiazol-2-yl)prop-1-en-2-yl)oxy)-2H-chromen-2-one MIC
[13] = test system: Enterococcus faecalis; assay: as §1, with “Enterococcus faecalis” for “methicillin resistant Staphylococcus aureus N315”
[14] = test system: Klebsiella pneumoniae; assay: Potentiation of(Z)-4-((bis(2-hydroxyethyl)amino)methyl)-7-((1-(4-methoxyphenyl)-3-oxo-3-(thiazol-2-yl)prop-1-en-2-yl)oxy)-2H-chromen-2-one-induced antibacterial activity against Klebsiella pneumoniae assessed as (Z)-4-((bis(2-hydroxyethyl)amino)methyl)-7-((1-(4-methoxyphenyl)-3-oxo-3-(thiazol-2-yl)prop-1-en-2-yl)oxy)-2H-chromen-2-one MIC
[15] = test system: Escherichia coli; assay: as §1, with “Escherichia coli” for “methicillin resistant Staphylococcus aureus N315”

Compound | MIC [1] [µM] | MIC [2] [µM] | MIC [3] [µM] | MIC [4] [µM] | MIC [5] [µM] | MIC [6] [µM] | MIC [7] [µM] | MIC [8] [µM] | MIC [9] [µM] | MIC [10] [µM] | MIC [11] [µM] | MIC [12] | MIC [13] | MIC [14] | MIC [15]
O=C(/C(=C/c1ccc(Br)cc1)Oc1ccc2c(CN(CCO)CCO)cc(=O)oc2c1)c1nccs1 | 136 (≈ 77.7 µg/mL) | 136 (≈ 77.7 µg/mL) | 68 (≈ 38.9 µg/mL) | 272 (≈ 155 µg/mL) | 272 (≈ 155 µg/mL) | 1090 (≈ 621 µg/mL) | 1090 (≈ 621 µg/mL) | 272 (≈ 155 µg/mL) | 543 (≈ 310 µg/mL) | 1090 (≈ 621 µg/mL) | 543 (≈ 310 µg/mL) |  |  |  | 
CCn1cc(C(=O)O)c(=O)c2cc(F)c(N3CCNCC3)cc21 [NORFLOXACIN] | 25 (≈ 7.98 µg/mL) | 25 (≈ 7.98 µg/mL) | 6 (≈ 1.92 µg/mL) | 3 (≈ 0.958 µg/mL) | 6 (≈ 1.92 µg/mL) | 13 (≈ 4.15 µg/mL) | 50 (≈ 16 µg/mL) | 25 (≈ 7.98 µg/mL) | 25 (≈ 7.98 µg/mL) | 3 (≈ 0.958 µg/mL) | 25 (≈ 7.98 µg/mL) | 0.781 10^-3mM | 0.781 10^-3mM | 0.203 10^-3mM | 0.781 10^-3mM
O=C(/C(=C/c1c[nH]c2ccccc12)Oc1ccc2c(CN(CCO)CCO)cc(=O)oc2c1)c1nccs1 | 15 (≈ 7.97 µg/mL) | 60 (≈ 31.9 µg/mL) | 120 (≈ 63.8 µg/mL) | 120 (≈ 63.8 µg/mL) | 120 (≈ 63.8 µg/mL) | 60 (≈ 31.9 µg/mL) | 241 (≈ 128 µg/mL) | 241 (≈ 128 µg/mL) | 482 (≈ 256 µg/mL) | 482 (≈ 256 µg/mL) | 241 (≈ 128 µg/mL) |  |  |  | 
O=C(/C(=C/c1ccc(F)cc1)Oc1ccc2c(CN(CCO)CCO)cc(=O)oc2c1)c1nccs1 | 125 (≈ 63.8 µg/mL) | 125 (≈ 63.8 µg/mL) | 125 (≈ 63.8 µg/mL) | 251 (≈ 128 µg/mL) | 251 (≈ 128 µg/mL) | 251 (≈ 128 µg/mL) | 1000 (≈ 512 µg/mL) | 1000 (≈ 512 µg/mL) | 251 (≈ 128 µg/mL) | 251 (≈ 128 µg/mL) | 251 (≈ 128 µg/mL) |  |  |  | 
O=C(/C(=C/c1ccc([N+](=O)[O-])cc1)Oc1ccc2c(CN(CCO)CCO)cc(=O)oc2c1)c1nccs1 | 7 (≈ 3.76 µg/mL) | 119 (≈ 64 µg/mL) | 119 (≈ 64 µg/mL) | 60 (≈ 32.3 µg/mL) | 119 (≈ 64 µg/mL) | 238 (≈ 128 µg/mL) | 119 (≈ 64 µg/mL) | 476 (≈ 256 µg/mL) | 238 (≈ 128 µg/mL) | 238 (≈ 128 µg/mL) | 119 (≈ 64 µg/mL) |  |  |  | 
O=C(/C(=C/c1ccccc1Cl)Oc1ccc2c(CN(CCO)CCO)cc(=O)oc2c1)c1nccs1 | 61 (≈ 32.1 µg/mL) | 121 (≈ 63.8 µg/mL) | 121 (≈ 63.8 µg/mL) | 486 (≈ 256 µg/mL) | 486 (≈ 256 µg/mL) | 972 (≈ 512 µg/mL) | 972 (≈ 512 µg/mL) | 486 (≈ 256 µg/mL) | 486 (≈ 256 µg/mL) | 243 (≈ 128 µg/mL) | 243 (≈ 128 µg/mL) |  |  |  | 
O=C(/C(=C/c1c[nH]c2cc(Cl)ccc12)Oc1ccc2c(CN(CCO)CCO)cc(=O)oc2c1)c1nccs1 | 57 (≈ 32.3 µg/mL) | 57 (≈ 32.3 µg/mL) | 113 (≈ 64 µg/mL) | 57 (≈ 32.3 µg/mL) | 57 (≈ 32.3 µg/mL) | 57 (≈ 32.3 µg/mL) | 226 (≈ 128 µg/mL) | 226 (≈ 128 µg/mL) | 113 (≈ 64 µg/mL) | 113 (≈ 64 µg/mL) | 226 (≈ 128 µg/mL) |  |  |  | 
CCn1cc(/C=C(\Oc2ccc3c(CN(CCO)CCO)cc(=O)oc3c2)C(=O)c2nccs2)c2ccccc21 | 114 (≈ 63.8 µg/mL) | 14 (≈ 7.84 µg/mL) | 29 (≈ 16.2 µg/mL) | 7 (≈ 3.92 µg/mL) | 57 (≈ 31.9 µg/mL) | 229 (≈ 128 µg/mL) | 229 (≈ 128 µg/mL) | 114 (≈ 63.8 µg/mL) | 57 (≈ 31.9 µg/mL) | 57 (≈ 31.9 µg/mL) | 229 (≈ 128 µg/mL) |  |  |  | 
